ChEMBL document CHEMBL2146474, “Synthesis and evaluation of the anti-proliferative and NF-κB activities of a library of simplified tylophorine analogs” (Bioorg Med Chem, 2012)
Active and inactive are the calls of the source. No cut-off for these calls is given here.

Key:
MCF7 [1] = test: Cytotoxicity against human MCF7 cells assessed as growth inhibition at 5 uM after 72 hrs by alamar blue assay; type: functional; conditions: for inhibition of growth at 5 µM: MCF7, 72 h, read-out: GI
MCF7 [2] = test: Growth inhibition in human MCF7 cells after 72 hrs by alamar blue assay; type: functional; conditions: MCF7, 72 h
Summary of the method: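 MCF-7 cells from exponential-phase culture re-suspended in RPMI1640 with 10% FBS, adjusted to 10⁵ cells/mL and plated in 96-well plates. Compounds from 10 mM DMSO stocks were added in fresh medium across varying concentrations. Cells were grown a further 72 h, then alamarBlue was added as read-out.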

[3] = Inhibition of TNFalpha-induced NF-kappaB activation in human A549 cells after 30 mins by luciferase reporter gene assay; type: cell-based; conditions: A549, 0.5 h
Summary of the method: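 A549/NF-κB-luc reporter cells trypsinized, seeded at 5000 cells/well and left 24 h to attach. Compound in complete growth medium added 30 min before TNF-α (1:667 dilution in 1× PBS). After a further 7 h, Bright-Glo luciferin reagent added and luciferase activity read 2 min later.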

DU-145 = test: Growth inhibition in human DU145 cells after 72 hrs by alamar blue assay; type: functional; conditions: DU-145, 72 h
Summary of the method: (§1)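 Cells harvested from exponential-phase culture and resuspended at 10⁵ cells/mL in growth medium with 10% FBS (RPMI1640, EMEM or DMEM; the DMEM also held penicillin, streptomycin and hygromycin), seeded in 96-well plates. Compounds from 10 mM DMSO stocks added in fresh medium across varying concentrations. Cultures grown a further 72 h, then alamarBlue added as read-out.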

A549 = test: Growth inhibition in human A549 cells after 72 hrs by alamar blue assay; type: functional; conditions: A549, 72 h; summary of the method: as §1

SMILES | growth inhibition (GI) (MCF7 [1]) | GI50 (MCF7 [2]) | other results
COc1cc2c3c(c4cc(OC)c(OC)cc4c2cc1OC)CN(Cc1c(OC)cccc1OC)CC3 | inactive |  | 
COc1cc2c3c(c4cc(OC)c(OC)cc4c2cc1OC)CN1CCC[C@H]1C3 [(S)-TYLOPHORINE] |  | 42 nM | 
COc1ccc(CN2CCc3c(c4cc(OC)c(OC)cc4c4cc(OC)c(OC)cc34)C2)cc1 | Active |  | 
COc1cc2c3c(c4cc(OC)c(OC)cc4c2cc1OC)CN(Cc1ccc(CO)o1)CC3 | Active |  | 
COc1cc2c3c(c4cc(OC)c(OC)cc4c2cc1OC)CN(Cc1ccc([N+](=O)[O-])cc1)CC3 | Active |  | 
COc1cc2c3c(c4cc(OC)c(OC)cc4c2cc1OC)CN(Cc1ccccc1)CC3 | inactive |  | 
COc1cc2c3c(c4cc(OC)c(OC)cc4c2cc1OC)CN(Cc1cc(C)on1)CC3 | Active |  | 
COc1cc2c3c(c4cc(OC)c(OC)cc4c2cc1OC)CN1CCC[C@@H]1C3 [TYLOPHORINE] |  | 32 nM | 
COc1cc2c3c(c4cc(OC)c(OC)cc4c2cc1OC)CN(Cc1ccccc1O)CC3 | Active |  | 
COc1ccccc1CN1CCc2c(c3cc(OC)c(OC)cc3c3cc(OC)c(OC)cc23)C1 |  | 600 nM | IC50 [3]: 15000 nM; inhibition of growth at 5 µM (MCF7 [1]): 90%; GI50 (DU-145): 1500 nM; GI50 (A549): 1600 nM
COc1cc2c3c(c4cc(OC)c(OC)cc4c2cc1OC)CN(CCN)CC3 | inactive |  | 
COc1cc2c3c(c4cc(OC)c(OC)cc4c2cc1OC)CN(Cc1cccc(OC)c1O)CC3 | Active | 3000 nM | IC50 [3]: 18900 nM; GI50 (DU-145): 2100 nM; GI50 (A549): 2100 nM
COc1cc2c3c(c4cc(OC)c(OC)cc4c2cc1OC)CNCC3 |  |  | inhibition of growth at 5 µM (MCF7 [1]): 50%
COc1cc2c3c(c4cc(OC)c(OC)cc4c2cc1OC)CN1CCCC1C3 (racemic) [(+/-)-TYLOPHORINE] |  | 42 nM | IC50 [3]: 30 nM; GI50 (DU-145): 71 nM; GI50 (A549): 45 nM
COc1cc2c3c(c4cc(OC)c(OC)cc4c2cc1OC)CN(C)CC3 |  |  | inhibition of growth at 5 µM (MCF7 [1]): 50%
